Test results as given in ChEMBL document CHEMBL1129790 (J Med Chem, 1996).

What was measured:
[1] = molecular target: Glutamate receptor ionotropic, AMPA (Rattus norvegicus, UniProt P19490+P19491+P19492+P19493); assay: Affinity against Ionotropic glutamate receptor AMPA using [3H]AMPA in selective radioligand binding assay; type: protein-complex assay
Method in brief: (§1)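 Displacement of the ionotropic radioligands ([3H]CGS19755 for NMDA, [3H]AMPA for AMPA, [3H]kainate for kainate sites) in rat forebrain membranes in vitro. Compounds were tested up to 100 μM, with IC50 as the read-out.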

[2] = molecular target: Glutamate receptor ionotropic, kainate; assay: Affinity value against Ionotropic glutamate receptor kainate using [3H]-kainic acid in selective radioligand binding assay.; type: protein-complex assay; method in brief: as §1
[3] = In vitro ability to displace [3H]glutamate binding to metabotropic glutamate receptors in rat forebrain membranes; type: cell membranes, Membrane
Method in brief: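 Radioligand displacement of ACPD-sensitive [3H]glutamate binding to metabotropic glutamate receptors in rat forebrain membranes in vitro. IC50 is reported as mean ± error.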

Glutamate NMDA receptor = assay: Affinity value against N-methyl-D-aspartate (NMDA) receptor using [3H]-CGS- 19755 in glutamate radioligand binding assay.; type: protein-complex assay
Method in brief: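 Displacement of the ionotropic radioligands ([3H]CGS19755 for NMDA, [3H]AMPA for AMPA, [3H]kainate for kainate sites) in rat forebrain membranes in vitro.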

Rattus norvegicus [4] = organism: Rattus norvegicus; assay: Inhibition of forskolin-stim cAMP formation in cross-chopped slices of the adult rat cerebral cortex.; type: functional
Rattus norvegicus [5] = organism: Rattus norvegicus; assay: Augmentation of AMPA-induced excitation after Microelectrophoretic application to intact rat spinal neuron; type: functional
Method in brief: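 Female Wistar rats (200–230 g) under pentobarbitone Na (60 mg/kg ip initially, supplemented ip as needed) with lumbar laminectomy. A seven-barrel glass microelectrode in spinal gray matter recorded single-neuron firing during timed intermittent AMPA ejection (barrel 10 mM in 200 mM NaCl, pH 7.4). Agonists (barrel 25 mM in 175 mM NaCl, pH 7.4) were ejected in varied order across cells. Response reported as % increase over control, mean ± SEM.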

Mus musculus = assay: Dose dependent blocking of limbic seizures induced by compound 1 by systemically administrating intraperitoneally
Rattus norvegicus [6] = organism: Rattus norvegicus; assay: Stimulation of [3H]IP (tritiated inositol monophosphate) formation in cross-chopped slices of the neonata rat cerebral cortex.; type: functional

Row | SMILES | IC50 [1] | IC50 [2] | IC50 [3] | IC50 (Glutamate NMDA receptor) | EC50 (Rattus norvegicus [4]) | Increase (Rattus norvegicus [5]) | EC50 (Mus musculus) | EC50 (Rattus norvegicus [6])
1 | N[C@@]1(C(=O)O)CN[C@@H](C(=O)O)C1 | > 100 µM | > 100 µM | 6.49 µM | > 100 µM | 14.5 µM | 52% | 271 mg/kg | –
2 | N[C@@]1(C(=O)O)CN[C@H](C(=O)O)C1 | > 100 µM | > 100 µM | > 100 µM | 23.7 µM | – | – | – | –
3 | N[C@@]1(C(=O)O)CC[C@@H](C(=O)O)C1 | > 100 µM | > 100 µM | 10.3 µM | > 100 µM | 8.17 µM | 95% | – | 27.7 µM

Now from value to molecule, other results behind:

Row | IC50 [1] | IC50 [2] | IC50 [3] | IC50 (Glutamate NMDA receptor) | SMILES | EC50 (Rattus norvegicus [4]) | Increase (Rattus norvegicus [5]) | EC50 (Mus musculus) | EC50 (Rattus norvegicus [6])
4 | > 100 µM | > 100 µM | > 100 µM | – | N[C@]1(C(=O)O)CN[C@@H](C(=O)O)C1 | – | – | – | –
5 | > 100 µM | > 100 µM | > 100 µM | > 100 µM | N[C@]1(C(=O)O)CN[C@H](C(=O)O)C1 | – | – | – | –
